Source: PubChem BioAssay
PvdQ acylase – P. aeruginosa PvdQ acylase inhibition; AID 488965; inhibition, % at 10 µM; purified PvdQ acylase, fluorescence plate reader; 340,000 tested, 0.063% active; in the data active = inhibition above about 30%, passing the limit was not always enough; inconclusive = no clear call, values can overlap the other calls
dFosB activator – mouse delta FosB homodimer activation. P13346. purified delta FosB, TAMRA-CDK5 oligo fluorescence polarization; percent of positive-control signal above neutral wells. activation, % at 25 µM. 340,000 tested, 0.99% active. AID 493131;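 active = mean activation above about 17%, with every replicate also reaching it, limit read from the data, passing the limit was not always enough; inconclusive = only one of the two conditions met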
SR-BI HDL uptake – inhibitors of mouse SR-BI mediated HDL lipid uptake | Q61009 | inhibition, % at 12.5 µM | ldlA[mSR-BI] CHO cells, DiI-HDL uptake fluorescence, 3 h | AID 488896 | 320,000 tested, 0.96% active;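 active = mean replicate inhibition of at least 70% and a set share of replicates each scoring 70 or more; inconclusive = meets just one of the two criteria; inactive = fails both criteria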
Target sequence (Q61009 whole entry, looked up): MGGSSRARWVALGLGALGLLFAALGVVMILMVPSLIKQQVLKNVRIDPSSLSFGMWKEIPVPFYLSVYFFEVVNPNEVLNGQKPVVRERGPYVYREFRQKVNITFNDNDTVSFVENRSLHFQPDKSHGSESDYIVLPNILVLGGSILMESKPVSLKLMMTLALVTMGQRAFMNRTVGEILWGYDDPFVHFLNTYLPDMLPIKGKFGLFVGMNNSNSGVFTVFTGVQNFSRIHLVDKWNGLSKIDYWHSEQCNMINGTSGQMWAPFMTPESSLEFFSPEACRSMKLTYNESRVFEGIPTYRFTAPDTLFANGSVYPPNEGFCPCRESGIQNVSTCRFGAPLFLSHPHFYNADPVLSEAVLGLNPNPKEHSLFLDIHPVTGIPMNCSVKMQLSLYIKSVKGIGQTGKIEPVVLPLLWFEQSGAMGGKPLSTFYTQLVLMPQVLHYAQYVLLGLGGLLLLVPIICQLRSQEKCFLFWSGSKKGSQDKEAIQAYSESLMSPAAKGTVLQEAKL
RAD54 inh – blocks human RAD54 Holliday junction branch migration | 360,000 tested, 0.14% active | inhibition, % at 10.4 µM | Q92698 | FAM/BHQ fluorescence | AID 602329;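 active = mean normalized replicate activity at least 40 and at least half of replicates scoring 40 or more; inconclusive = only one of the two criteria met; inactive = mean below 40 and under half of replicates reaching 40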;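 note: inhibitors cause a drop in the FAM fluorescence signal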
SR-BI DiI-HDL act – enhances SR-BI lipid uptake from DiI-HDL; CHO ldlA[mSR-BI] cells, DiI-HDL uptake fluorescence, 3 h; 100 = double the neutral-control signal; activation, % at 12.5 µM; 320,000 tested, 0.096% active; AID 504775;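 active = mean replicate activation of at least 60% and every replicate at or above 60%; inconclusive = mean or all-replicate condition met, but not both; inactive = mean below 60% and not all replicates reaching 60%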
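material = CHO ldlA[mSR-BI] cells | medium = Ham's F12 with 0.5% BSA, HEPES 25 mM, pH 7.4 | reagent = fluorescent DiI-HDL, 10 µg/mL final | compound dosing = single-point compound dose | incubation = 3 h, 37 °C | measured by = bottom-read fluorescence, 550/595 nm | measure = HDL uptake via cellular fluorescence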
S100A4 inh HTS – blocks human S100A4 binding to myosin IIA peptide; P26447; AID 652163; S100A4/TAMRA-MyoIIA peptide fluorescence polarization; 360,000 tested, 0.14% active; inhibition, % at 10.7 µM;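 active = mean inhibition of at least 70% across replicates, with every replicate also reaching that level; inconclusive = mean inhibition reaches 70% but some replicates fall short; inactive = mean inhibition below 70%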
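Material: human S100A4 monomer with TAMRA-labelled myosin IIA peptide; buffer or medium: HEPES pH 7.2 with CaCl2, KCl, NaCl, DTT, Triton; compound dosing: one concentration per compound; schedule: 5 min incubation before reading; benchmarks: neutral control DMSO, positive control TFP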
DiI quencher – DiI fluorescence quenching in cell-free counter-screen; shares compounds with SR-BI HDL uptake; cell-free DiI-HDL fluorescence quenching, 30 min; AC50, µM (doses to about 35 µM); 470 tested, 20% active; AID 540326;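 active = quenching, a falling signal, with AC50 below a set limit tied to the top valid dose, actives reach about 32 µM in these data; inconclusive = no clear call, values can overlap the other calls; inactive = rising signal, and the rest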
Each line names hits and unclear results; the compound was inactive in the other large screens (follow-up assays come after a bar, where shown). This is a sample that favours compounds with a hit; in the whole collection about 1.6% have one here.

CCOC(=O)C(C)(C)Sc1nc2c(cnn2-c2ccc(F)cc2)c(=O)[nH]1	SR-BI HDL uptake 77 | DiI quencher inactive
O=C(N[C@@H]1C=C[C@H](CC(=O)N2CCOCC2)O[C@H]1CO)c1ccc2c(c1)OCO2	none (no result: PvdQ acylase, dFosB activator, SR-BI HDL uptake, SR-BI DiI-HDL act)
CN1CCN(c2ccc(NC(=O)c3ccc(C(F)(F)F)cc3)cn2)CC1	none (no result: RAD54 inh)
Cc1ccc(C(C(=O)NC(C)(C)C)N(Cc2cccs2)C(=O)c2ccc3c(c2)OCCO3)cc1 (stereo unspecified)	none (no result: RAD54 inh) | DiI quencher inactive
CC(=O)Oc1ccc(C(=O)Nc2cc(NC(=O)c3ccc(OC(C)=O)cc3)cc(C(=O)NC(C)(C)C)c2)cc1	none (no result: RAD54 inh) | DiI quencher inactive
CCSCC1COC(c2cccn2Cc2ccc(C)cc2)=N1 (stereo unspecified)	SR-BI HDL uptake inconclusive (no result: S100A4 inh HTS) | DiI quencher inactive
CNC(=S)N/N=C/c1cn(CCOc2ccccc2OC)c2ccccc12	none (no result: RAD54 inh, S100A4 inh HTS)
COc1cc(/C=C/C(=O)c2ccccc2O)cc(OC)c1OC	none
Cc1noc(C)c1NC(=O)N[C@H]1C=C[C@@H](CC(=O)N2CCCCC2)O[C@H]1CO	none (no result: PvdQ acylase, dFosB activator, SR-BI HDL uptake, SR-BI DiI-HDL act)
CCCN(C)C[C@@H]1Oc2ncc(-c3cccc(C#N)c3)cc2C(=O)N([C@H](C)CO)C[C@H]1C	none (no result: PvdQ acylase, dFosB activator, SR-BI HDL uptake, SR-BI DiI-HDL act)
Cc1ccc2nc(NCC(=O)O)nc(-c3ccccc3)c2c1	none (no result: S100A4 inh HTS)
CC(C(=O)NCc1ccccc1)N(Cc1ccccc1Cl)C(=O)c1snc(C(N)=O)c1N (stereo unspecified)	SR-BI HDL uptake 84 | DiI quencher inactive
Cc1cc(NC(=O)c2ccccc2)n(-c2nc3ccccc3[nH]2)n1	none (no result: RAD54 inh)
C[C@H](CO)N1C[C@H](C)[C@@H](CN(C)C(=O)c2cnccn2)Oc2cc(Br)ccc2S1(=O)=O	none (no result: PvdQ acylase, dFosB activator, SR-BI HDL uptake, SR-BI DiI-HDL act)
CCOc1ccc(NC(=O)CN2CCN(CC(=O)Nc3ccc(C(=O)OC)cc3)CC2)cc1	SR-BI HDL uptake 81 (no result: S100A4 inh HTS) | DiI quencher inactive
COc1ccc(-c2ccc3n(c2=O)C[C@@H]2[C@@H](CO)[C@H](C(=O)Nc4ccccc4)N(C)[C@H]32)cc1	none (no result: PvdQ acylase, dFosB activator, SR-BI HDL uptake, RAD54 inh, SR-BI DiI-HDL act)
Cc1ccc(C(C(=O)NC(C)(C)C)N(Cc2cccs2)C(=O)c2csnn2)cc1 (stereo unspecified)	none (no result: S100A4 inh HTS)
CC(=O)Nc1cccc(CCc2nc3ccccc3[nH]2)c1	SR-BI DiI-HDL act inconclusive
Cc1ccc(/C=C/C(=O)Nc2sc3c(c2C#N)CCCC3)o1	SR-BI HDL uptake 75 | DiI quencher inactive
CN1CCc2ccc(NC(=O)c3ccc(C(F)(F)F)cc3)cc2C1	SR-BI HDL uptake 82 | DiI quencher inactive
CCCn1c(=O)[nH]c(=O)c2c1nc(-c1ccc(OC(F)(F)C(F)C(F)(F)F)cc1)n2CCOC (stereo unspecified)	SR-BI HDL uptake 75 (no result: S100A4 inh HTS) | DiI quencher inactive
COC(=O)c1cc2c(ccn2-c2ccc(F)cc2)n1Cc1ccc(C#N)cc1	SR-BI HDL uptake 78 (no result: RAD54 inh) | DiI quencher inactive
C[C@@H]1CN([C@@H](C)CO)C(=O)c2cccc(NC(=O)C3CCOCC3)c2O[C@H]1CN(C)Cc1ccc(C(F)(F)F)cc1	none (no result: PvdQ acylase, dFosB activator, SR-BI HDL uptake, SR-BI DiI-HDL act)
COc1cc(/C=C\C(=O)NCc2ccc3c(c2)cc(C)n3C)cc(OC)c1OC	SR-BI HDL uptake 78 | DiI quencher inactive
CCOC(=O)C(C)(C)Sc1nc2c(cnn2-c2ccc(C)cc2)c(=O)[nH]1	none (no result: S100A4 inh HTS)
CCCNC(=O)C[C@H]1CC[C@H]2[C@H](COc3ccc(NC(=O)c4cccs4)cc3C(=O)N2C)O1	none (no result: PvdQ acylase, dFosB activator, SR-BI HDL uptake, SR-BI DiI-HDL act)
Cc1ccc(-c2csc(N3CCN(c4ccc5nc(-c6ccncc6)n(CCN6CCCCC6)c5c4)CC3)n2)cc1	SR-BI HDL uptake 70 | DiI quencher inactive
C[C@@H]1CN([C@H](C)CO)C(=O)c2cc(NS(C)(=O)=O)ccc2O[C@@H](C)CCCCO[C@@H]1CN(C)Cc1ccc2c(c1)OCO2	none (no result: PvdQ acylase, dFosB activator, SR-BI HDL uptake, SR-BI DiI-HDL act)
